Data taken from ChEMBL document CHEMBL1156756, “4-Oxo-beta-lactams (azetidine-2,4-diones) are potent and selective inhibitors of human leukocyte elastase” (J Med Chem, 2010).
Active and inactive are the calls of the source. The rule behind the calls is not given here.

Tests used:
[1] = molecular target: T1, Myeloblastin (Homo sapiens) (UniProt P24158); test: Inhibition of human proteinase 3
T1 sequence (whole entry): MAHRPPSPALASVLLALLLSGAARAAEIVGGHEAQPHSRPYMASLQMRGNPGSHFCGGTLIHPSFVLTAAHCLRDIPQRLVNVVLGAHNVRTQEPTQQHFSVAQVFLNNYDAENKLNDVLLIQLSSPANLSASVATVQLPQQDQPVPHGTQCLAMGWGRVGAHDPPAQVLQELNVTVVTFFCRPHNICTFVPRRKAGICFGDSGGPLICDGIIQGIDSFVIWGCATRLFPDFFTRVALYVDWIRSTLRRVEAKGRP
Outline: (§1)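 Proteinase 3 stock (325 nM in 0.05 M acetate pH 6, 150 mM NaCl) mixed at 25 °C with inhibitor in DMSO and MeOSuc-Ala-Ala-Pro-Val-p-nitroanilide (stock 50 mM in DMSO) in 0.1 M HEPES pH 7.2. A410 followed for 20 000 s. Progress curves fitted to slow-binding equations. Uninhibited controls ran linearly.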

[2] = molecular target: T2, Cathepsin G (Homo sapiens) (UniProt P08311); test: Inhibition of human cathepsin G
T2 sequence (whole entry): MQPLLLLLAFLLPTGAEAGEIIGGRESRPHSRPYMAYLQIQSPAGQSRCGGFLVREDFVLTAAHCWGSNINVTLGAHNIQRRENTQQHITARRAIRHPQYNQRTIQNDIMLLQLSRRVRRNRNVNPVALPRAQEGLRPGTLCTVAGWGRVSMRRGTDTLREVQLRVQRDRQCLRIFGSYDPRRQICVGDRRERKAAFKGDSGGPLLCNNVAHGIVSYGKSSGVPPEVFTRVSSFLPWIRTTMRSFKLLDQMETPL
Outline: (§2)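 Cathepsin G stock (680 nM in 0.05 M acetate, pH 5.5) mixed at 25 °C with inhibitor in DMSO and Suc-Ala-Ala-Pro-Phe-p-nitroanilide (stock 42.5 mM in DMSO) in 0.1 M HEPES pH 7.5. A410 recorded continuously for 20 min. Progress curves fitted with slow-binding kinetics. Uninhibited controls ran linearly. Highest concentration tested 60 μM.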

[3] = molecular target: T3, Papain (Carica papaya) (UniProt P00784); test: Inhibition of papaya papain at 60 uM
T3 sequence (whole entry): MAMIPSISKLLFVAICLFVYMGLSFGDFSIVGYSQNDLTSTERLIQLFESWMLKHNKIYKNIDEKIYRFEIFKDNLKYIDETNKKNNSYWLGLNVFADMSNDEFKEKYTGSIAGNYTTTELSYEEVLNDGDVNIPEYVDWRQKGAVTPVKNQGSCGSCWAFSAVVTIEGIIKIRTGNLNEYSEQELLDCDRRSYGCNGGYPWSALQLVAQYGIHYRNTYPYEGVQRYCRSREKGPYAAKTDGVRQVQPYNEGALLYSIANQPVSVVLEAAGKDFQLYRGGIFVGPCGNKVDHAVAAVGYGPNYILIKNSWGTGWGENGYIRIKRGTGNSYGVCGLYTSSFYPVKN
Outline: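 Incubation method. Activated papain was held with inhibitor at 25 °C in 50 mM potassium phosphate pH 7.0 with 2.5 mM EDTA. At intervals, aliquots were assayed with BAPA substrate (stock 10 mM in DMSO) in the same buffer, reading A410 for 4 min. Inhibitor-free controls were run in parallel.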

[4] = molecular target: T2, Cathepsin G (Homo sapiens); test: Inhibition of human cathepsin G at 60 uM; outline: as §2
[5] = molecular target: T1, Myeloblastin (Homo sapiens); test: Inhibition of human proteinase 3 at 10 uM; outline: as §1
[6] = molecular target: T1, Myeloblastin (Homo sapiens); test: Inhibition of human proteinase 3 at 60 uM; outline: as §1
[7] = Stability in human plasma assessed as half life at pH 7.4
[8] = Chemical stability in phosphate buffer assessed as half life at pH 7.4; assay type: physicochemical

Row | Compound | Activity ([1]; TDE = time-dependent effect) | Activity [3] | also measured
1 | CCC1(CC)C(=O)N(c2ccccc2CSc2nccn2C)C1=O | tde | – | –
2 | CCC1(CC)C(=O)N(c2cccc3ccccc23)C1=O | – | inactive | Activity [2]: 35.6 M⁻¹ s⁻¹
3 | CCC1(CC)C(=O)N(c2ccc(CSc3nnc(-c4ccccc4)o3)cc2)C1=O | tde | – | –
4 | CCC1(CC)C(=O)N(c2ccc(CSc3nc4ccccc4o3)cc2)C1=O | – | inactive | Activity [4]: inactive; Activity [1]: 29.6 M⁻¹ s⁻¹
5 | CCC1(CC)C(=O)N(c2ccc(C#N)cc2)C1=O | – | inactive | Activity [2]: 36.5 M⁻¹ s⁻¹; inhibition [5]: 16%
6 | CCC1(CC)C(=O)N(c2ccc(C)nc2)C1=O | tde | – | –
7 | CC1(C)C(=O)N(c2ccccc2)C1=O | tde | – | –
8 | CCC1(CC)C(=O)N(c2cccnc2)C1=O | tde | – | –
9 | CCC1(CC)C(=O)N(Cc2ccccc2)C1=O | tde | – | –
10 | CCC1(Cc2ccccc2)C(=O)N(c2ccccc2)C1=O | – | inactive | Activity [4]: inactive; Activity [1]: 20.2 M⁻¹ s⁻¹
11 | CC1(C)C(=O)N(c2ccc(Cl)cc2)C1=O | tde | – | –
12 | CCC1(CC)C(=O)N(c2ccc(C)cc2)C1=O | tde | – | –
13 | CC1(Cc2ccccc2)C(=O)N(c2ccccc2)C1=O | – | inactive | inhibition [6]: 22%; Activity [4]: inactive
14 | CCOC(=O)CN1C(=O)C(CC)(CC)C1=O | tde | – | –
15 | CCC1(CC)C(=O)N(c2ccccc2CSc2nc3ccccc3s2)C1=O | tde | – | half-life [7]: 1.6 h; half-life [8]: 37 h
16 | CCC1(CC)C(=O)N(c2ccccc2C)C1=O | tde | – | –
17 | CCC1(CC)C(=O)N(c2ccc(Cl)cc2)C1=O | tde | – | –
18 | CCC1(CC(C)C)C(=O)N(c2ccccc2)C1=O | tde | – | –
19 | CCC1(CC)C(=O)N(c2ccccc2CSc2nnc(-c3ccccc3)o2)C1=O | tde | – | –
20 | CCC1(CC)C(=O)N(c2ccc(CSc3ccccc3)cc2)C1=O | – | inactive | Activity [1]: 122 M⁻¹ s⁻¹
21 | CCC1(CC)C(=O)N(c2ccccc2)C1=O | tde | – | –
22 | CCC1(CC)C(=O)N(c2ccc(CSc3nc4cc(C(=O)O)ccc4o3)cc2)C1=O | – | inactive | Activity [4]: inactive; Activity [1]: 689 M⁻¹ s⁻¹
23 | CCC1(CC)C(=O)N(c2ccc(OC)cc2)C1=O | tde | – | –
24 | CCCCC1(CC)C(=O)N(c2ccccc2)C1=O | – | inactive | Activity [2]: 47.3 M⁻¹ s⁻¹
25 | CCC1(CC)C(=O)N(c2ccc(CSc3nc4ccccc4s3)cc2)C1=O | tde | – | half-life [7]: 0.4 h; half-life [8]: 10 h
26 | CCC1(CC)C(=O)N(c2ccc(CSc3nc4ccccc4s3)nc2)C1=O | – | inactive | half-life [7]: 0.2 h; Activity [4]: inactive; half-life [8]: 13 h; Activity [1]: 4080 M⁻¹ s⁻¹
27 | CCC1(CC)C(=O)N(c2ccccc2CSc2nc3ccccc3o2)C1=O | – | inactive | Activity [4]: inactive; Activity [1]: 361 M⁻¹ s⁻¹
28 | CC1(C)C(=O)N(Cc2ccccc2)C1=O | tde | – | –
